# In ChEMBL document CHEMBL5058577, “EUbOPEN Chemogenomics Library 2 (Multiplex)” (2022):
# Tested on: HEK-293T
# Experiment: Multiplex assay against HEK293T
# Assay type: toxicity, cell-based
# Details: human
# Outline: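 Hoechst33342, BioTracker Green Microtubule Cytoskeleton Dye, MitoTracker Red and Annexin V Alexa Fluor 680 were added to live cells at seeding, and imaging on a CQ1 microscope at 37°C and 5% CO2 followed compound addition. Gating by CellPathfinder machine learning separated cells into Hoechst high-intensity objects or normal cells, then normal cells into healthy, pyknosed or fragmented nuclei, then pyknosed cells into mitotic or apoptotic. Per cents of healthy-nucleus cells are reported for the tubulin, mitochondrial-mass and membrane-permeability phenotypes.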
# [1] = 12 h, 1 µM, compound concentration 1 uM, replicate 1
# [2] = 12 h, 1 µM, compound concentration 1 uM, replicate 2
# [3] = 12 h, 10 µM, compound concentration 10 uM, replicate 1
# [4] = 12 h, 10 µM, compound concentration 10 uM, replicate 2
# [5] = 24 h, 1 µM, compound concentration 1 uM, replicate 1
# [6] = 24 h, 1 µM, compound concentration 1 uM, replicate 2
# [7] = 24 h, 10 µM, compound concentration 10 uM, replicate 1
# [8] = 24 h, 10 µM, compound concentration 10 uM, replicate 2
# [9] = 48 h, 1 µM, compound concentration 1 uM, replicate 1
# [10] = 48 h, 1 µM, compound concentration 1 uM, replicate 2
# [11] = 48 h, 10 µM, compound concentration 10 uM, replicate 1
# [12] = 48 h, 10 µM, compound concentration 10 uM, replicate 2
compound,measurement,setting,value
Nc1nc(-c2ccco2)c2cnn(Cc3ccccc3F)c2n1,Population Apoptotic (%),[1],37%
same,Population Fragmented Nuclei (%),[1],6%
same,Population Healthy Nuclei (%),[1],76%
same,Population Hoechst High Intensity Objects (%),[1],9%
same,Population Membrane Permeable-Phenotype (%),[1],0%
same,Population Mitochondria Different-Phenotype (%),[1],58%
same,Population Mitotic Cells (%),[1],62%
same,Population Normal (%),[1],90%
same,Population Pyknosed Nuclei (%),[1],16%
same,Population Tubulin-Different-Phenotype (%),[1],41%
same,Total Cell Count,[1],300
same,Population Apoptotic (%),[2],36%
same,Population Fragmented Nuclei (%),[2],5%
same,Population Healthy Nuclei (%),[2],81%
same,Population Hoechst High Intensity Objects (%),[2],11%
same,Population Mitochondria Different-Phenotype (%),[2],64%
same,Population Mitotic Cells (%),[2],63%
same,Population Normal (%),[2],88%
same,Population Pyknosed Nuclei (%),[2],13%
same,Population Tubulin-Different-Phenotype (%),[2],23%
same,Total Cell Count,[2],404
same,Population Apoptotic (%),[3],33%
same,Population Fragmented Nuclei (%),[3],7%
same,Population Healthy Nuclei (%),[3],73%
same,Population Hoechst High Intensity Objects (%),[3],8%
same,Population Membrane Permeable-Phenotype (%),[3],0%
same,Population Mitochondria Different-Phenotype (%),[3],61%
same,Population Mitotic Cells (%),[3],66%
same,Population Normal (%),[3],91%
same,Population Pyknosed Nuclei (%),[3],19%
same,Population Tubulin-Different-Phenotype (%),[3],43%
same,Total Cell Count,[3],306
same,Population Apoptotic (%),[4],40%
same,Population Fragmented Nuclei (%),[4],6%
same,Population Healthy Nuclei (%),[4],76%
same,Population Hoechst High Intensity Objects (%),[4],12%
same,Population Mitochondria Different-Phenotype (%),[4],68%
same,Population Mitotic Cells (%),[4],60%
same,Population Normal (%),[4],87%
same,Population Pyknosed Nuclei (%),[4],17%
same,Population Tubulin-Different-Phenotype (%),[4],26%
same,Total Cell Count,[4],265
same,Population Apoptotic (%),[5],30%
same,Population Fragmented Nuclei (%),[5],7%
same,Population Healthy Nuclei (%),[5],77%
same,Population Hoechst High Intensity Objects (%),[5],7%
same,Population Membrane Permeable-Phenotype (%),[5],0%
same,Population Mitochondria Different-Phenotype (%),[5],36%
same,Population Mitotic Cells (%),[5],69%
same,Population Normal (%),[5],92%
same,Population Pyknosed Nuclei (%),[5],15%
same,Population Tubulin-Different-Phenotype (%),[5],26%
same,Total Cell Count,[5],396
same,Population Apoptotic (%),[6],28%
same,Population Fragmented Nuclei (%),[6],9%
same,Population Healthy Nuclei (%),[6],81%
same,Population Hoechst High Intensity Objects (%),[6],5%
same,Population Mitochondria Different-Phenotype (%),[6],46%
same,Population Mitotic Cells (%),[6],71%
same,Population Normal (%),[6],94%
same,Population Pyknosed Nuclei (%),[6],9%
same,Population Tubulin-Different-Phenotype (%),[6],17%
same,Total Cell Count,[6],514
same,Population Apoptotic (%),[7],38%
same,Population Fragmented Nuclei (%),[7],11%
same,Population Healthy Nuclei (%),[7],67%
same,Population Hoechst High Intensity Objects (%),[7],6%
same,Population Membrane Permeable-Phenotype (%),[7],2%
same,Population Mitochondria Different-Phenotype (%),[7],52%
same,Population Mitotic Cells (%),[7],61%
same,Population Normal (%),[7],93%
same,Population Pyknosed Nuclei (%),[7],21%
same,Population Tubulin-Different-Phenotype (%),[7],31%
same,Total Cell Count,[7],334
same,Population Apoptotic (%),[8],35%
same,Population Hoechst High Intensity Objects (%),[8],10%
same,Population Membrane Permeable-Phenotype (%),[8],0%
same,Population Mitochondria Different-Phenotype (%),[8],59%
same,Population Mitotic Cells (%),[8],64%
same,Population Normal (%),[8],89%
same,Population Tubulin-Different-Phenotype (%),[8],23%
same,Total Cell Count,[8],328
same,Population Apoptotic (%),[9],32%
same,Population Fragmented Nuclei (%),[9],12%
same,Population Healthy Nuclei (%),[9],75%
same,Population Hoechst High Intensity Objects (%),[9],3%
same,Population Membrane Permeable-Phenotype (%),[9],1%
same,Population Mitochondria Different-Phenotype (%),[9],31%
same,Population Mitotic Cells (%),[9],67%
same,Population Normal (%),[9],96%
same,Population Pyknosed Nuclei (%),[9],12%
same,Population Tubulin-Different-Phenotype (%),[9],18%
same,Total Cell Count,[9],641
same,Population Apoptotic (%),[10],28%
same,Population Fragmented Nuclei (%),[10],14%
same,Population Healthy Nuclei (%),[10],78%
same,Population Hoechst High Intensity Objects (%),[10],4%
same,Population Mitochondria Different-Phenotype (%),[10],21%
same,Population Mitotic Cells (%),[10],71%
same,Population Normal (%),[10],95%
same,Population Pyknosed Nuclei (%),[10],7%
same,Population Tubulin-Different-Phenotype (%),[10],14%
same,Total Cell Count,[10],769
same,Population Apoptotic (%),[11],36%
same,Population Fragmented Nuclei (%),[11],16%
same,Population Healthy Nuclei (%),[11],73%
same,Population Hoechst High Intensity Objects (%),[11],7%
same,Population Membrane Permeable-Phenotype (%),[11],0%
same,Population Mitochondria Different-Phenotype (%),[11],42%
same,Population Mitotic Cells (%),[11],63%
same,Population Normal (%),[11],92%
same,Population Pyknosed Nuclei (%),[11],9%
same,Population Tubulin-Different-Phenotype (%),[11],19%
same,Total Cell Count,[11],412
same,Population Apoptotic (%),[12],28%
same,Population Fragmented Nuclei (%),[12],13%
same,Population Healthy Nuclei (%),[12],74%
same,Population Mitochondria Different-Phenotype (%),[12],43%
same,Population Mitotic Cells (%),[12],71%
same,Population Pyknosed Nuclei (%),[12],12%
same,Population Tubulin-Different-Phenotype (%),[12],15%
same,Total Cell Count,[12],398
